Assays:
[1] = biological target: T1, Estrogen receptor (Homo sapiens) (UniProt P03372); assay: Agonist activity at Estrogen receptor expressed in human Ishikawa cells assessed as induction of alkaline phosphatase after 3 days by spectrophotometry relative to estradiol; format: functional, cell-based
T1 sequence (whole entry): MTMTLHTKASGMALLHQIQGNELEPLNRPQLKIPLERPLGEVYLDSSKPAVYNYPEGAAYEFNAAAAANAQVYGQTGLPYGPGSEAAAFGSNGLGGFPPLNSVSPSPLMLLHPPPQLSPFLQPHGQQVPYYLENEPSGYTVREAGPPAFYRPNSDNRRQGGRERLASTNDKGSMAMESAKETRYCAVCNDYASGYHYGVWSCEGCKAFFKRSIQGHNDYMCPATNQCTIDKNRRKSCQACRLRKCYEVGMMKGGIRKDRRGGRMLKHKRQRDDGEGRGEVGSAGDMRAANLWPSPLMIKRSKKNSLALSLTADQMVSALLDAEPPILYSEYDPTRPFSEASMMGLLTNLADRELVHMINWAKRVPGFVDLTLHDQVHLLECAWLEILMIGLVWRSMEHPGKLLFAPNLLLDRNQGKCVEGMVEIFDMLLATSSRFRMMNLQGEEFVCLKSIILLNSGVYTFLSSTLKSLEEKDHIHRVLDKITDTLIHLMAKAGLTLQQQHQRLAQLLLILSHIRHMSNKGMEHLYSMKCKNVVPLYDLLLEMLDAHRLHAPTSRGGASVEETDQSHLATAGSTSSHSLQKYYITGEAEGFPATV
Summary of the method: (§1)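 Ishikawa endometrial adenocarcinoma cells were grown in phenol red-free medium with charcoal-stripped bovine serum, with steroids across at least 6 orders of magnitude, for 3 days. Cells were then washed and freeze-thawed, and alkaline phosphatase was read kinetically as p-nitrophenol at 405 nm from 5 mM p-nitrophenyl phosphate at pH 9.8. RSA is the ratio of 1/EC50 versus E2 ×100, from curve fitting. At least 3 experiments were run in duplicate.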

[2] = biological target: T2, Estrogen receptor (Bos taurus) (UniProt P49884); assay: Displacement of [3H]estradiol from calf cytosolic ER relative to estradiol
T2 sequence (whole entry): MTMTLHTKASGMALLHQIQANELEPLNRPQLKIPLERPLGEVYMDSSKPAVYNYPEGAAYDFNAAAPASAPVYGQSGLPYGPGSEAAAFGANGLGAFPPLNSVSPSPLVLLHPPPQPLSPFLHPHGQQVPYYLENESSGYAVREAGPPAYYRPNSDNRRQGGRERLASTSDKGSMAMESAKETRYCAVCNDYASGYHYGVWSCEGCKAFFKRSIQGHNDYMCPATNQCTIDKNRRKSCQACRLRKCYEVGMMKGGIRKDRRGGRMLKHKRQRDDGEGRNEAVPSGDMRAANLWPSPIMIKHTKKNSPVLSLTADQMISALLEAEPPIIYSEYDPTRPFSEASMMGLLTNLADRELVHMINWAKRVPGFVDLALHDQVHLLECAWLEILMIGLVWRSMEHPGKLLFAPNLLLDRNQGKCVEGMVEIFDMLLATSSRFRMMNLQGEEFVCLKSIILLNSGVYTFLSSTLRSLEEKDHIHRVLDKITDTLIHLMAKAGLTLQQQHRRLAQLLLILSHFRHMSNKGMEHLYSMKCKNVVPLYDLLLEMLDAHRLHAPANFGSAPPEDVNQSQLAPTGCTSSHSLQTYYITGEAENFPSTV

[3] = biological target: Estrogen receptor beta (Homo sapiens) (UniProt Q92731); assay: Displacement of [3H]estradiol from human ERbeta LBD expressed in Escherichia coli
Estrogen receptor beta (Homo sapiens), sequence (Q92731 whole entry, the tested form may be a part): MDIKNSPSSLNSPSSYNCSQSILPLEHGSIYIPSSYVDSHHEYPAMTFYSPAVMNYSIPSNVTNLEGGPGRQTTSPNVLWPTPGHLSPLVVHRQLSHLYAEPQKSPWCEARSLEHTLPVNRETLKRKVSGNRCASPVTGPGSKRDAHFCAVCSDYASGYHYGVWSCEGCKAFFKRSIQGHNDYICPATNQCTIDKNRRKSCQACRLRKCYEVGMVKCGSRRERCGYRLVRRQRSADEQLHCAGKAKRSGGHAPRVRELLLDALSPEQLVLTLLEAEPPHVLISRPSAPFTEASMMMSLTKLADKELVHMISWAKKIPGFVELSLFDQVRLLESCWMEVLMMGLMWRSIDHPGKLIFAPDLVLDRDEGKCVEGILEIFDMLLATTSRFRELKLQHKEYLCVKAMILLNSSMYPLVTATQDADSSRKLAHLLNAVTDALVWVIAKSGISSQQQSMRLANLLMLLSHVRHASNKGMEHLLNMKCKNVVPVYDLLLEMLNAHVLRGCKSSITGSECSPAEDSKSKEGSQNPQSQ

[4] = biological target: T1, Estrogen receptor (Homo sapiens); assay: Mixed agonist and antagonist activity at Estrogen receptor expressed in human Ishikawa cells assessed as induction of alkaline phosphatase after 3 days by spectrophotometry relative to estradiol; format: functional, cell-based; design: scale not given: the % may be the effect or the level left; summary of the method: as §1
Estrogen receptor = biological target: T3, Estrogen receptor (Homo sapiens, UniProt P03372); assay: Antagonist activity at Estrogen receptor expressed in human Ishikawa cells assessed as inhibition of estradiol-induced increase in alkaline phosphatase after 3 days by spectrophotometry; format: functional, cell-based
T3 sequence (P03372 whole entry): T1 sequence (whole entry)
Summary of the method: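 Ishikawa cells were grown in phenol red-free, charcoal-stripped bovine serum medium. Compounds at 10−6 to 10−12 M were tested against 10−9 M E2 for 3 days. Ki came from curve fitting. At least 3 experiments were run in duplicate.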

SMILES	RSA [1] [%]	RBA [3] [%]	other results
C=C[C@H]1C[C@]2(C)[C@@H](O)CC[C@H]2[C@@H]2CCc3cc(O)ccc3[C@H]21	70		
COc1ccc(/C(=C(/C#N)c2ccc(O)cc2)c2ccc(O)cc2)cc1			RBA [2]: 17%
C[C@]12C[C@H](c3ccc(O)cc3)[C@@H]3c4ccc(O)cc4CC[C@H]3[C@@H]1CC[C@@H]2O	17	41	
N#CC(=C(c1ccc(O)cc1)c1ccc(O)cc1)c1ccc(O)cc1			RBA [2]: 166%
COc1ccc([C@H]2C[C@]3(C)[C@@H](O)CC[C@H]3[C@@H]3CCc4cc(O)ccc4[C@H]32)cc1			Activity [4]: 35%
C[C@]12C[C@H](c3ccc(OCCCCCS(=O)(=O)C(F)(F)C(F)(F)F)cc3)[C@@H]3c4ccc(O)cc4CC[C@H]3[C@@H]1CC[C@@H]2O		27	Ki (Estrogen receptor): 5.3 nM
C[C@]12C[C@H](c3ccc(OCCOCCOCCn4cc(CNC5=CC(=O)c6ccccc6C5=O)nn4)cc3)[C@@H]3c4ccc(O)cc4CC[C@H]3[C@@H]1CC[C@@H]2O			Ki (Estrogen receptor): 1.1 nM
CO[C@H]1C[C@]2(C)[C@@H](O)CC[C@H]2[C@@H]2CCc3cc(O)ccc3[C@H]21	76		
CN(C)CCOc1ccc([C@H]2C[C@]3(C)[C@@H](O)CC[C@H]3[C@@H]3CCc4cc(O)ccc4[C@H]32)cc1		17	
